Measurements: paper PMC4229392 (Investigational new drugs, 2014)
Where “and” joins values, the source holds several entries; their conditions need not be identical. Equal values may be shown once. Entries after “also recorded” stand apart in the source; their conditions may differ.

What was measured:
[1] = tested on: AAK inhibition in xenograft models; conditions: cited from earlier work
[2] = tested on: advanced, non-hematologic malignancies; assay: Antitumor activity by RECIST version 1.1; type: in vivo, human
[3] = tested on: patients with advanced, non-hematologic malignancies
[4] = cited from earlier work
[5] = Plasma pharmacokinetics of alisertib ECT; type: in vivo, human; conditions: for Tmax: human, plasma
Outline: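 Adults with advanced non-haematologic cancers took oral enteric-coated tablets at 10–60 mg BID for 7 days, then 14 days off (21-day cycles). In cycle 1, plasma was sampled within 1 h before the morning dose and at 0.5–12 h post-dose on days 1 and 7. Further samples were taken 12–132 h after the day 7 evening dose. A validated LC-MS/MS assay and non-compartmental analysis were used. Geometric means were reported only for cohorts of at least 2 patients.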

[6] = Urine PK, renal clearance of alisertib; type: in vivo, human
Outline: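 Urine was collected only from patients dosed at 40 mg BID or higher. Samples were taken pre-dose on day 1 and pooled over 0–12 h after the day 7 morning dose of the 7-day oral BID course. Renal clearance was derived from the day 7 collection in 12 patients (10 at 50 mg BID, 2 at 60 mg BID). Quantitation was by LC-MS/MS.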

[7] = acidic solution; preclinical evaluations; cited from earlier work
[8] = human, in vivo, 7 days of each 21-day cycle
[9] = steady-state (day 7), ECT, 20 mg BID (n = 3)
[10] = steady-state (day 7), ECT, 40 mg BID (n = 3)
[11] = steady-state (day 7), ECT, 50 mg BID (n = 11)
[12] = steady-state (day 7), ECT, 60 mg BID (n = 2)

In the case of `COc1cc(Nc2ncc3c(n2)-c2ccc(Cl)cc2C(c2c(F)cccc2OC)=NC3)ccc1C(=O)O` [alisertib], the “Concentration associated with saturating levels of pharmacodynamic (PD) activity” value ([1]; murine xenograft studies) is listed as 1 µM, the “Concentration associated with AAK inhibition and antitumor activity” value ([1]; preclinical xenograft models) is listed as 1 µM and the “Patients with stable disease” value ([2]; 16 response-evaluable patients) is listed as “Nine patients achieved stable disease; also recorded: Nine patients had stable disease”. For the same compound, the “Responses by RECIST” value ([2]; 16 response-evaluable patients) was “No responses by RECIST were observed; also recorded: no complete or partial responses by RECIST were observed”, the “Patients completing treatment for symptomatic deterioration” value ([2]; N = 24) was 21% and the “Duration of stable disease, individual patients” value ([2]; censored observations (*)) was 3.98 months and 1.28 months and 5.45 months and 6.93 months. For the same compound, the “Duration of stable disease, individual patients” value ([2]; not censored) was 5.59 months and 2.56 months and 3.48 months and 3.15 months and 8.31 months, the “Patients with drug-related SAEs in the MTD cohort” value ([3]; 50 mg BID) was 4 patients and the “Patients who died during the first treatment cycle” value ([3]; 50 mg starting dose, not considered related to alisertib) was 2 patients. For the same compound, the “Maximum tolerated dose (MTD)” value ([3]; ECT, × 7 days in a 21-day cycle) was 50 mg BID, the “Patients in whom dose reductions were necessary” value ([3]; human, in vivo) was 21% and the “Patients who discontinued treatment due to AEs” value ([3]; human, in vivo) was 29%. The “Patients with any grade of drug-related central nervous system (CNS) AEs” value ([3]; human, in vivo) was 33%, the “Patients with cycle 1 dose-limiting toxicity (grade 4 febrile neutropenia)” value ([3]; human, in vivo) was 1 of 13 and the “Patients with dose reduction for neutropenia” value ([3]; human, in vivo) was 13%. The “Patients with dose reduction for thrombocytopenia” value ([3]; human, in vivo) was 8%, the “Patients with drug-related CNS AE dizziness” value ([3]; human, in vivo) was 2 n and the “Patients with drug-related CNS AE hypersomnia” value ([3]; human, in vivo) was 5 n. For the same compound, the “Patients with drug-related CNS AE memory impairment” value ([3]; human, in vivo) was 3 n, the “Patients with drug-related grade 3 or higher gastrointestinal AEs” value ([3]; human, in vivo) was 25% and the “Patients with drug-related grade 3 or higher hematologic AEs” value ([3]; human, in vivo) was 50%. The “Patients with drug-related neutropenia” value ([3]; human, in vivo) was 50%, the “Patients with treatment-related fatigue” value ([3]; human, in vivo) was 33% and the “Alopecia, all-grade treatment-related AE” value ([3]; human, in vivo, 7 days) was 10 (42) n (%). The “Anemia, all-grade treatment-related AE” value ([3]; human, in vivo, 7 days) was 3 (13) n (%), the “Decreased appetite, all-grade treatment-related AE” value ([3]; human, in vivo, 7 days) was 5 (21) n (%) and the “Diarrhea, all-grade treatment-related AE” value ([3]; human, in vivo, 7 days) was 10 (42) n (%). For the same compound, the “Diarrhea, grade ≥3 treatment-related AE” value ([3]; human, in vivo, 7 days) was 2 (8) n (%), the “Fatigue, all-grade treatment-related AE” value ([3]; human, in vivo, 7 days) was 8 (33) n (%) and the “Fatigue, grade ≥3 treatment-related AE” value ([3]; human, in vivo, 7 days) was 2 (8) n (%). For the same compound, the “Febrile neutropenia, all-grade treatment-related AE” value ([3]; human, in vivo, 7 days) was 3 (13) n (%), the “Febrile neutropenia, grade ≥3 treatment-related AE” value ([3]; human, in vivo, 7 days) was 3 (13) n (%) and the “Hypersomnia, all-grade treatment-related AE” value ([3]; human, in vivo, 7 days) was 5 (21) n (%). For the same compound, the “Leukopenia, grade ≥3 treatment-related AE” value ([3]; human, in vivo, 7 days) was 9 (38) n (%), the “Memory impairment, all-grade treatment-related AE” value ([3]; human, in vivo, 7 days) was 3 (13) n (%) and the “Nausea, grade ≥3 treatment-related AE” value ([3]; human, in vivo, 7 days) was 2 (8) n (%). For the same compound, the “Neutropenia, all-grade treatment-related AE” value ([3]; human, in vivo, 7 days) was 12 (50) n (%), the “Neutropenia, grade ≥3 treatment-related AE” value ([3]; human, in vivo, 7 days) was 11 (46) n (%) and the “Oral candidiasis, all-grade treatment-related AE” value ([3]; human, in vivo, 7 days) was 4 (17) n (%). The “Recommended phase 2 dose (RP2D)” value ([3]; human, in vivo, 7 days) was 50 mg BID, the “Severity of CNS AEs (hypersomnia, memory loss, dizziness)” value ([3]; human, in vivo, 7 days) was 1–2 grade and the “Stomatitis, all-grade treatment-related AE” value ([3]; human, in vivo, 7 days) was 10 (42) n (%). The “Stomatitis, grade ≥3 treatment-related AE” value ([3]; human, in vivo, 7 days) was 2 (8) n (%), the “Thrombocytopenia, all-grade treatment-related AE” value ([3]; human, in vivo, 7 days) was 4 (17) n (%) and the “Vomiting, all-grade treatment-related AE” value ([3]; human, in vivo, 7 days) was 5 (21) n (%). The “Vomiting, grade ≥3 treatment-related AE” value ([3]; human, in vivo, 7 days) was 2 (8) n (%), the “Leukopenia, all-grade treatment-related AE” value [3, 8] was 10 (42) n (%) and the “Nausea, all-grade treatment-related AE” value [3, 8] was 10 (42) n (%). For the same compound, the “Tolerability of dose level” value ([3]; in vivo) was “poorly tolerated”, the “Estimated relative bioavailability (geometric mean ratio of steady state alisertib AUC0-τ) of ECT in reference to PIC” value ([4]; 40 mg BID for 7 days, n = 14, 90% CI: 74.4–108.8%) was 90% and the “Systemic exposures of ECT formulation compared with PIC formulation” value ([4]; relative bioavailability analysis of phase 1 data) was “generally similar”. The “Overall mean peak/trough ratio” value ([5]; BID dosing, all doses) was 2.2, the “Geometric mean steady-state trough concentration” value ([5]; RP2D of 50 mg BID, ECT) was > 1 µM and the Accumulation ratio ([5]; following BID dosing, all doses) was 2.4. The Tmax ([5]; oral, 40 mg, Median Tmax (range), steady-state (day 7), ECT, 40 mg BID (n = 3)) was 3 h, the Tmax ([5]; oral, 50 mg, Median Tmax (range), steady-state (day 7), ECT, 50 mg BID (n = 11)) was 2.4 h and the Tmax ([5]; oral, 60 mg, Median Tmax (range), steady-state (day 7), ECT, 60 mg BID (n = 2)) was 2.8 h. For the same compound, the Tmax ([5]; po, Overall median Tmax, oral ECT, all doses, range 0–11) was ~3 h, the “Dose dependence of systemic exposure” value ([5]; steady-state (day 7), 10–60 mg BID) was “increased with increasing doses” and the “Mean accumulation ratio (SD)” value [5, 9] was 3.0 (1.0). The “Mean peak/trough ratio (SD)” value [5, 9] was 2.1 (0.7), the “Mean accumulation ratio (SD)” value [5, 10] was 2.3 (0.4) and the “Mean peak/trough ratio (SD)” value [5, 10] was 2.3 (1.4). The “Mean accumulation ratio (SD)” value [5, 11] was 2.2 (0.9), the “Mean peak/trough ratio (SD)” value [5, 11] was 2.3 (0.8) and the Mean accumulation ratio [5, 12] was 2.4. The Mean peak/trough ratio [5, 12] was 1.8, the “Renal clearance (in words)” value ([6]; in vivo) was “negligible” and the “Renal clearance as share of apparent oral clearance” value ([6]; urine 0 to 12 h postdose day 7, 12 patients (50 and 60 mg BID)) was “less than 0.1%”. The “Solubility (in words)” value [7] was “reduced solubility in acidic solution”.
